ChEMBL document CHEMBL1287649, “Synthesis and anti-tubercular and antimicrobial activities of some 2r,4c-diaryl-3-azabicyclo[3.3.1]nonan-9-one N-isonicotinoylhydrazone derivatives” (2010)
≈ marks a conversion by molar mass, not a printed value. Calls of active or inactive are those of the source. The calls are words filed in the database; no cut-off is given here.

How the values were obtained:
Pseudomonas aeruginosa [1] = assay: Antibacterial activity against Pseudomonas aeruginosa NCIM 2035 after 24 hrs by twofold serial dilution method; format: functional; conditions: NCIM 2035, 24 h
Outline: (§1)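 Two-fold serial dilution in nutrient broth; compounds from 1 mg mL^-1 DMSO stocks, 0.2 mL into 1.8 mL seeded broth, then six serial dilutions. Inoculum from 24-h nutrient agar cultures grown at 37 ± 1 °C, final 10⁵ cfu mL^-1, pH 7.4 ± 0.2. Incubated at 37 ± 1 °C. MIC read visually after 24 h. Seeded-broth and solvent controls included.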

[2] = system: Mycobacterium tuberculosis; assay: Antitubercular activity against Mycobacterium tuberculosis H37Rv ATCC 27294 assessed as reduction of relative light unit at 1 ug/ml after 72 hrs by luciferase reporter phage assay relative to control; format: functional, H37Rv ATTC 27294; parameters: scale not given: the % may be the effect or the level left
Outline: (§2)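 Luciferase reporter phage assay. Luminescence (RLU) integrated for 10 s on a luminometer, in duplicate per sample and averaged. Percent RLU reduction calculated against untreated control. Run repeated if the control mean RLU was below 1000.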

Candida albicans [3] = assay: Antifungal activity against Candida albicans-6 NCIM C27 after 72 to 96 hrs by twofold serial dilution method; format: functional
Outline: (§3)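 Two-fold serial dilution in Sabouraud dextrose broth; compounds from 1 mg mL^-1 DMSO stocks, 0.2 mL into 1.8 mL seeded broth, then six serial dilutions. Spores from 24-h to 7-day Sabouraud agar slants, final 1.1–1.5 × 10² cfu mL^-1, pH 7.4 ± 0.2. Incubated at 28 ± 1 °C. MIC read visually after 72–96 h. Seeded-broth and solvent controls included.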

Candida albicans [4] = assay: Antifungal activity against Candida albicans-51 NCIM C27 after 72 to 96 hrs by twofold serial dilution method; format: functional; outline: as §3
Aspergillus flavus [5] = assay: Antifungal activity against Aspergillus flavus NCIM 539 at 200 ug/ml after 72 to 96 hrs by twofold serial dilution method; format: functional, organism-based
Bacillus subtilis [6] = assay: Antibacterial activity against Bacillus subtilis NCIM 2439 after 24 hrs by twofold serial dilution method; format: functional; conditions: NCIM 2439, 24 h; outline: as §1
Klebsiella pneumoniae [7] = assay: Antibacterial activity against Klebsiella pneumoniae at 200 ug/ml after 24 hrs by twofold serial dilution method; format: functional, organism-based
Staphylococcus aureus = assay: Antibacterial activity against Staphylococcus aureus NCIM 2492 after 24 hrs by twofold serial dilution method; format: functional; conditions: NCIM 2492, 24 h; outline: as §1
Aspergillus niger = assay: Antifungal activity against Aspergillus niger NCIM 590 after 72 to 96 hrs by twofold serial dilution method; format: functional; outline: as §3
Escherichia coli [8] = assay: Antibacterial activity against Escherichia coli NCIM 2345 at 200 ug/ml after 24 hrs by twofold serial dilution method; format: functional, organism-based
Candida albicans [9] = assay: Antifungal activity against Candida albicans NCIM C27 after 72 to 96 hrs by twofold serial dilution method; format: functional; outline: as §3
[10] = system: Mycobacterium tuberculosis; assay: Antitubercular activity against Mycobacterium tuberculosis H37Rv ATCC 27294 assessed as reduction of relative light unit at 2 ug/ml after 72 hrs by luciferase reporter phage assay relative to control; format: functional, H37Rv ATTC 27294; parameters: scale not given: the % may be the effect or the level left; outline: as §2
Klebsiella pneumoniae [11] = assay: Antibacterial activity against Klebsiella pneumoniae after 24 hrs by twofold serial dilution method; format: functional; outline: as §1
Escherichia coli [12] = assay: Antibacterial activity against Escherichia coli NCIM 2345 after 24 hrs by twofold serial dilution method; format: functional; conditions: NCIM 2345, 24 h; outline: as §1
Candida albicans [13] = assay: Antifungal activity against Candida albicans-6 NCIM C27 at 200 ug/ml after 72 to 96 hrs by twofold serial dilution method; format: functional, organism-based
Candida albicans [14] = assay: Antifungal activity against Candida albicans NCIM C27 at 200 ug/ml after 72 to 96 hrs by twofold serial dilution method; format: functional, organism-based
Bacillus subtilis [15] = assay: Antibacterial activity against Bacillus subtilis NCIM 2439 at 200 ug/ml after 24 hrs by twofold serial dilution method; format: functional, organism-based
Aspergillus flavus [16] = assay: Antifungal activity against Aspergillus flavus NCIM 539 after 72 to 96 hrs by twofold serial dilution method; format: functional; outline: as §3
Pseudomonas aeruginosa [17] = assay: Antibacterial activity against Pseudomonas aeruginosa NCIM 2035 at 200 ug/ml after 24 hrs by twofold serial dilution method; format: functional, organism-based

Compound | MIC (Pseudomonas aeruginosa [1]) [µg/mL] | Activity [2] [%] | MIC (Candida albicans [3]) [µg/mL] | MIC (Candida albicans [4]) [µg/mL] | Activity (Aspergillus flavus [5]) | MIC (Bacillus subtilis [6]) [µg/mL] | Activity (Klebsiella pneumoniae [7]) | MIC (Staphylococcus aureus) [µg/mL] | MIC (Aspergillus niger) [µg/mL] | Activity (Escherichia coli [8]) | MIC (Candida albicans [9]) [µg/mL] | Activity [10] [%] | MIC (Klebsiella pneumoniae [11]) [µg/mL] | MIC (Escherichia coli [12]) [µg/mL] | Activity (Candida albicans [13]) | Activity (Candida albicans [14]) | Activity (Bacillus subtilis [15]) | MIC (Aspergillus flavus [16]) [µg/mL] | Activity (Pseudomonas aeruginosa [17])
Cc1ccc([C@H]2N[C@@H](c3ccc(C)cc3)C3CCCC2/C3=N\NC(=O)c2ccncc2)cc1 | 100 (≈ 228 µM) | 72.03 | 200 (≈ 456 µM) | 100 (≈ 228 µM) | inactive | 200 (≈ 456 µM) | inactive | 200 (≈ 456 µM) | 100 (≈ 228 µM) | inactive | 100 (≈ 228 µM) | 82.04 |  |  |  |  |  |  | 
CN[C@@H]1[C@H](O[C@H]2[C@H](O[C@H]3[C@H](O)[C@@H](O)[C@H](N=C(N)N)[C@@H](O)[C@@H]3N=C(N)N)O[C@@H](C)[C@]2(O)C=O)O[C@@H](CO)[C@H](O)[C@H]1O [STREPTOMYCIN] | 25 (≈ 43 µM) |  |  |  |  | 12.5 (≈ 21.5 µM) |  | 50 (≈ 86 µM) |  |  |  |  | 50 (≈ 86 µM) | 12.5 (≈ 21.5 µM) |  |  |  |  | 
O=C(N/N=C1\C2CCCC1[C@H](c1ccccc1)N[C@@H]2c1ccccc1)c1ccncc1 | 200 (≈ 487 µM) | 77.76 |  | 100 (≈ 244 µM) | inactive |  | inactive | 100 (≈ 244 µM) | 200 (≈ 487 µM) | inactive |  | 87.9 |  |  | inactive | inactive | inactive |  | 
COc1cccc([C@H]2N[C@@H](c3cccc(OC)c3)C3CCCC2/C3=N\NC(=O)c2ccncc2)c1 | 200 (≈ 425 µM) | 77.18 | 200 (≈ 425 µM) | 200 (≈ 425 µM) |  | 50 (≈ 106 µM) |  | 200 (≈ 425 µM) | 100 (≈ 213 µM) |  | 100 (≈ 213 µM) | 87.06 | 100 (≈ 213 µM) | 200 (≈ 425 µM) |  |  |  | 100 (≈ 213 µM) | 
CC1(C)S[C@@H]2[C@H](NC(=O)Cc3ccccc3)C(=O)N2[C@H]1C(=O)O [PENICILLIN G] | 50 (≈ 150 µM) |  |  |  |  | 25 (≈ 74.8 µM) |  | 12.5 (≈ 37.4 µM) |  |  |  |  | 12.5 (≈ 37.4 µM) | 50 (≈ 150 µM) |  |  |  |  | 
C[C@@H]1[C@H](O)[C@@H](C)/C=C/C=C/C=C/C=C/C=C/C=C/C=C/[C@H](O[C@@H]2O[C@H](C)[C@@H](O)[C@H](N)[C@@H]2O)C[C@@H]2O[C@](O)(C[C@@H](O)C[C@@H](O)[C@H](O)CC[C@@H](O)C[C@@H](O)CC(=O)O[C@H]1C)C[C@H](O)[C@H]2C(=O)O [AMPHOTERICIN B] |  |  | 25 (≈ 27.1 µM) | 25 (≈ 27.1 µM) |  |  |  |  | 50 (≈ 54.1 µM) |  | 25 (≈ 27.1 µM) |  |  |  |  |  |  | 50 (≈ 54.1 µM) | 
O=C(N/N=C1\C2CCCC1[C@H](c1cccc(Cl)c1)N[C@@H]2c1cccc(Cl)c1)c1ccncc1 | 100 (≈ 209 µM) | 75.42 | 50 (≈ 104 µM) | 200 (≈ 417 µM) |  | 100 (≈ 209 µM) |  | 100 (≈ 209 µM) | 100 (≈ 209 µM) |  | 200 (≈ 417 µM) | 85.34 | 50 (≈ 104 µM) | 50 (≈ 104 µM) |  |  |  | 200 (≈ 417 µM) | 
O=C(N/N=C1\C2CCCC1[C@H](c1ccc(F)cc1)N[C@@H]2c1ccc(F)cc1)c1ccncc1 | 100 (≈ 224 µM) | 76.63 | 50 (≈ 112 µM) | 50 (≈ 112 µM) |  | 50 (≈ 112 µM) | inactive | 50 (≈ 112 µM) | 100 (≈ 224 µM) |  | 50 (≈ 112 µM) | 86.12 |  | 100 (≈ 224 µM) |  |  |  | 100 (≈ 224 µM) | 
COc1ccc([C@H]2N[C@@H](c3ccc(OC)cc3)C3CCCC2/C3=N\NC(=O)c2ccncc2)cc1 |  | 73.07 | 100 (≈ 213 µM) | 100 (≈ 213 µM) |  | 200 (≈ 425 µM) |  | 100 (≈ 213 µM) | 200 (≈ 425 µM) |  | 200 (≈ 425 µM) | 83.02 | 200 (≈ 425 µM) | 100 (≈ 213 µM) |  |  |  | 200 (≈ 425 µM) | 
NNC(=O)c1ccncc1 [ISONIAZID] |  | 98.42 |  |  |  |  |  |  |  |  |  | 98.42 |  |  |  |  |  |  | 
O=C(N/N=C1\C2CCCC1[C@H](c1ccc(Cl)cc1)N[C@@H]2c1ccc(Cl)cc1)c1ccncc1 | 100 (≈ 209 µM) | 75.61 | 100 (≈ 209 µM) | 50 (≈ 104 µM) |  | 100 (≈ 209 µM) |  | 50 (≈ 104 µM) | 100 (≈ 209 µM) |  | 100 (≈ 209 µM) | 85.22 | 100 (≈ 209 µM) | 50 (≈ 104 µM) |  |  |  | 200 (≈ 417 µM) | inactive
